Data as given in ChEMBL document CHEMBL4513216, “Probing the Open Global Health Chemical Diversity Library for Multistage-Active Starting Points for Next-Generation Antimalarials” (ACS Infect Dis, 2020).

Test: Toxicity liver stage against HepG2, at 10uM
Type: cell-based
Parameters: test concentration 10 uM, cell line HepG2-A16-CD81EGFP
Conditions: human, HepG2-A16-CD81EGFP cells; read-out: INHIBITION
Outline: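 Uninfected HepG2-A16-CD81EGFP cells, 3 × 10^3 per well, 1536-well, plated on prespotted compound at 10 μM final, parasite-free screening media added to match infected plates; puromycin 10 μM positive, DMSO 0.5% negative; run in parallel with 48 h PbLuc assay at 37 °C, 5% CO2; viability by CellTiter-Glo luminescence, normalized to controls.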

Structure (SMILES) | cytotoxicity at 10 µM [%]
O=C(Nc1cccc(OCc2cccc(F)c2)c1)C1COCCO1 (configuration not stated) | 8.06
CC(C)NC(=O)N[C@H]1C[C@@H](Cc2cc(CN3CCOCC3)on2)C1(C)C | -5.5
COc1cccc2c1ccn2CCNC(=O)C1CCC1 | -3.54
O=C(NCC1(O)CCCC1)c1ccc2nsnc2c1 | -5.37
CC(C)N(C)[C@@H]1CCN(Cc2ccoc2)[C@H]1Cc1ccccc1 | -2.57
CCC(=O)N1CCC2(CC1)CN(C(C)=O)c1ccc(C)cc12 | 8.82
COc1nn(C)c2c1CCCN(S(=O)(=O)c1ccccc1F)C2 | -109
O=C(O)c1ccc2c(c1)C1(CCCCC1)CN2C(=O)c1cccs1 | 3.01
Cc1cnc(CNC(=O)[C@@H]2CC[C@@H]3[C@@H](CCN3Cc3ccco3)O2)cn1 | 0.296
Cc1c(C)n(CC(O)CN2CCCCCC2)c2c(Cl)cccc12 (configuration not stated) | -21.9
CCC(=O)Nc1ccc2c(c1)CN(C(=O)c1ccco1)CC2 | 5.84
O=S(=O)(Cc1ccccc1)NCC1CCN(c2cnccn2)CC1 | 14.4
Cc1cc(O)c(OCC(=O)/N=c2\[nH]cc(C)s2)cn1 | -12.4
c1ccc(OCCNCc2cccs2)nc1 | -3.26
CCn1cc(CN(C)S(=O)(=O)c2ccc(NC(C)=O)cc2)cn1 | 9.22
COCCNC(=O)c1ccc2c(=O)n3c(nc2c1)CCN(C)CC3 | -1.02
CNc1cccc(C2CN(C(=O)c3c[nH]cn3)CCO2)n1 (configuration not stated) | 6
O=C(NCC1CC1)Nc1cnc2cc(Cl)ccc2c1O | -0.0788
Cc1nn(C)c(C)c1NC(=O)CNC(c1ccc(F)cc1)C1CCC1 (configuration not stated) | -1.65
Cc1ccc2nc(CN(Cc3ccc(C)o3)C(C)C)cc(=O)n2c1 | 5.6
CCCC(NC(=O)c1ccccn1)c1nnc2ccccn12 (configuration not stated) | -6.54
CC(C(=O)N(Cc1ccc(F)cc1)CC(F)(F)F)S(C)(=O)=O (configuration not stated) | 14.7
CN(CCOc1ccccc1Cl)S(=O)(=O)N1CCOCC1 | -3.51

Structure (SMILES) | cytotoxicity at 10 µM [%]
Cc1ncc(CNC(=O)NCC(C)Oc2ccccc2F)s1 (configuration not stated) | -7.16
Cc1ccc(CC(=O)NCC(O)c2cc(Cl)cc(Cl)c2)cn1 (configuration not stated) | -3.69
CN(Cc1nc2ccccc2n1C)C(=O)CCc1cscn1 | -159
Cc1nc(S(=O)(=O)N2CCCCc3ccccc32)cn1C | -2.38
CSCCC(=O)N1CCN(CC(O)C(C)(C)C)CC1 (configuration not stated) | -2.06
Cc1ncc(C(=O)Nc2cncnc2N(C)C)c(Cl)c1Cl | 0.776
CCCc1n[nH]c(C2CN(CC(=O)N(C)Cc3ccco3)CCO2)n1 (configuration not stated) | -4.84
c1nc(-c2nc(C3CCOC3)no2)cs1 (configuration not stated) | 6.18
CN(C)c1cc2c(nn1)CCN(C(=O)Cc1ccc3c(c1)CCO3)C2 | 5.71
CC(C)N(CC(N)=O)CC(=O)NCCc1c(F)cccc1F | -4.97
CCCN1CCCN(c2ccc(-n3ccc(C)n3)nn2)CC1 | -1.2
Cc1cnn(C2CN(c3nc(C)cc(N(C)C)n3)C2)c1 | -5.12
Cc1ccc(CCNC(=O)NCc2cccc(OC(F)F)c2)cn1 | -2.66
O=C(NCc1ccccn1)NCC(c1ccco1)N1CCCCC1 (configuration not stated) | -2.93
Cc1cn(CC(=O)NC2CCN(CC3CC3)CC2)c2ccccc12 | 0.951
Cc1cnc(NC(=O)N2CCOCC2)s1 | -1.14
CC(C)N(CC(N)=O)C(=O)c1cnc(-c2ccc3c(c2)OCO3)s1 | -5.92
Cc1ncsc1CCN1CCC(N(C)Cc2noc(C(C)C)n2)C1 (configuration not stated) | 2.17
OCC1CCCN1c1cc(NCc2cc3ccccc3o2)ncn1 (configuration not stated) | 7.53
CN1CCC(NC(=O)CCCc2cc(Cl)sc2Cl)C1=O (configuration not stated) | -2.46
CCCc1cc(N2CCCC2Cn2nc(C)cc2C)n2ncnc2n1 (configuration not stated) | 2.48
COC(=O)c1ccc(N2CCC(N(C)c3ccccc3)CC2)nn1 | -4.92
CCN(C(=O)CNc1cc(C)c(F)cc1C(N)=O)C1CC1 | 2.14

Structure (SMILES) | cytotoxicity at 10 µM [%]
O=C(NCCn1ccnc1)c1cc(F)cc(Br)c1 | -1.62
CS(=O)(=O)CCCOc1cccc(-n2ccnc2)c1 | 5.13
CCN(C(=O)CN1CCCC1c1ccc(OC)cc1)c1ccccc1 (configuration not stated) | -2.25
COc1ccc2c(c1)C(NCCc1ccccn1)CCCO2 (configuration not stated) | -6.03
COc1ccc(Br)cc1CCC(=O)N1CCCC1 | -4.2
CC(C)Oc1nnc(SCC(=O)NCC(=O)N2CCCC2)s1 | 1.38
Cc1nc(-c2ccccc2)sc1CSC(C)C(N)=O (configuration not stated) | -6.55
CCC(C)(C)NC(=O)c1ccc(-c2ccco2)[nH]c1=O | -15.6
CC(C)N(C)CC(=O)NCCc1nc(C(F)(F)F)cs1 | 5.07
Cc1ccc(C(CNCc2cnn(C(C)C)c2)N2CCOCC2)s1 (configuration not stated) | -21.3
CCc1nnc(CNCC2CCCN2c2cccnn2)o1 (configuration not stated) | -10.7
Cc1cnn(CC2CCCN2C(=O)CCCc2nc(C)no2)c1 (configuration not stated) | 2.86
COCCN1CCCC2(CCN(c3nccc4ccccc34)C2)C1=O (configuration not stated) | -0.212
CCCn1ncc(C(=O)N2CCC(N3CCCCC3)CC2)c1C | -143
Cc1nccc(-c2ccccc2)c1C(=O)N1CCC2(CCCO2)CC1 | 2.34
Cc1ccc(-c2noc([C@H](N)CC(C)C)n2)nn1 | 1.27
CCc1cc(N2CCN(c3cnccn3)CC2)n2nc(C)c(C)c2n1 | 6.71
COCC[C@]1(O)CCN(Cc2nc(C)c(C)s2)C[C@H]1C | 2.14
CCOc1ccc2[nH]c(=O)c(CN3CCCC(CO)(CO)C3)cc2c1 | 22.3
O=C(CCc1ccncc1)N1CCc2c(ncnc2N2CCOCC2)C1 | -11.5
CCCc1cc(C(=O)N2CCC3(CCCN(CCOC)C3=O)C2)cs1 (configuration not stated) | -167
N[C@@H]1CCN(Cc2cc(-c3ccccc3OC(F)(F)F)no2)C[C@H]1O | 2.42
Cc1ccn(CCNc2ncnc3c2CCN(c2cnccn2)CC3)n1 | -1.81

Structure (SMILES) | cytotoxicity at 10 µM [%]
Cc1nc(CCC(=O)N2Cc3cnc(-c4ccccc4)nc3C2)n[nH]1 | -0.227
CCc1ncc2c(n1)CN(c1cc(NC3CC3)nc(N)n1)C2 | 5.75
CN(C)C(=O)N1CCN(CCCOc2ccccc2)[C@H]2CS(=O)(=O)C[C@H]21 | 0.666
Cc1nn(C)c(C)c1CN(Cc1cccn1-c1ccccn1)C(C)C | 0.936
O=C1NCCN1CCNCC1(O)CCCN(CCC2CCCCC2)C1=O (configuration not stated) | -1.04
CC[C@@]1(O)CCN(C(=O)CCc2cnn(C)c2)C[C@H]1O | -0.634
O=C(c1cccnc1O)N1CCCC2(C=Cc3ccccc3O2)CC1 (configuration not stated) | 9.02
N#Cc1cccc(CN2CCN(C(=O)C3CCC3)[C@@H]3CS(=O)(=O)C[C@@H]32)c1 | -3.49
CCn1ccnc1CNc1nccc(-c2c(C)nn(C)c2C)n1 | -0.0793
Cc1nn(C)cc1C(=O)N1CCCN(C2Cc3ccccc3C2)CC1 | -3.16
CCCn1nc(C)c(CNC(=O)c2snnc2C)c1C | -15.5
Cc1nc2c(C(=O)N[C@H]3C[C@H]4CN(C)CCN4C3)cccc2[nH]1 | -7.98
O=C1CSc2ccccc2N1CC(=O)N1CCCCC1c1nccs1 (configuration not stated) | 14.4
COCC[C@]1(O)CCN(C(=O)c2cnn(C)c2)C[C@H]1C | 2.59
CN(Cc1csc(-c2ccccc2)n1)C(=O)CCNS(C)(=O)=O | 0.571
CC(C)(C)c1cc(CNC(=O)c2cc(COc3ccccc3)[nH]n2)[nH]n1 | 8.28
CC(C)NC(=O)[C@@H]1C[C@@H](N)CN1C(=O)c1cc2c([nH]c1=O)CCCC2 | -0.869
Cn1cc(C(=O)N2CCCCC2CCc2ccccc2)cn1 (configuration not stated) | -7.45
CN(Cc1ccon1)C(=O)C1CC(=O)N(Cc2cccnc2)C1 (configuration not stated) | -3.83
CC(C)c1cc(CSCCC(=O)O)no1 | -7.52
O=C(CSc1nccc(-c2ccc3c(c2)OCO3)n1)N1CCOCC1 | -8.3
Cc1cn(Cc2ccc(F)cc2)nc1N | -8.99
Cc1oc(C(=O)O)cc1S(=O)(=O)Nc1cccc(Cl)c1F | -5.99

Structure (SMILES) | cytotoxicity at 10 µM [%]
O=C(Cc1ccc2c(c1)CCC2)N1CCN(c2cnccn2)CC1 | -2.18
CC(Cn1ccnc1)NC(=O)C1(c2ccc(F)cc2)CCCC1 (configuration not stated) | -9.98
O=C(NCc1cc[nH]n1)NCC(O)c1ccc(F)c(F)c1 (configuration not stated) | -21
Cc1ccc(NC2CCN(C(=O)c3nccc4ccccc34)CC2)nn1 | -13.5
Cc1cccc(N2CCN(C(=O)NC(C)c3nncn3C)CC2)c1C (configuration not stated) | -4.41
CCn1ccnc1CN1CCCN(C(=O)COC2CCCC2)CC1 | -6.58
CCOc1ncccc1CNC(=O)Nc1ccc(OC)c(OC)c1 | -3.82
O=C(CCn1cncn1)NCC(c1ccco1)N1CCCC1 (configuration not stated) | -3.62
COc1ccnc(N2CCN(C(=O)Cc3ccn(C(C)C)n3)CC2)n1 | -16.2
CC(C)c1nccn1C1CCCN(C(=O)c2ccc3c(c2)COC3)C1 (configuration not stated) | 3.19
CCc1nnc(CN2CCCN(C(=O)c3ccccn3)CC2)o1 | -5.56
CCN(C)S(=O)(=O)N(CC)Cc1ccc2c(c1)OCO2 | -6.62
Cc1ccc2c(c1)C(NC(C)C)CC21CCNCC1 (configuration not stated) | -10.6
O=C(c1ccc2ccccc2n1)N1CCC2(CCN2c2ncccn2)C1 (configuration not stated) | -114
COCCN1CCC2(CCC(=O)N2Cc2csc(C)n2)CC1 | 2.22
CCc1ccc(CN2CCc3ncnc(-c4cccnc4)c3CC2)o1 | 12.8
CN(C)CCO[C@H]1CN(Cc2cccc(C#N)c2)[C@@H]2COC[C@H]12 | -12.7
O=C(N1CCCO1)[C@@]12CCO[C@@H]1CCN(Cc1ccc(F)cc1)C2 | -6.1
CSc1ccc(CNC2CCCc3c2cnn3C)cc1 (configuration not stated) | 0.684
Cc1noc(C)c1CN1C(=O)[C@@H]2CC[C@H]1CN(Cc1ccc(Cl)cc1)C2 | 6.22
